In ChEMBL document CHEMBL5724801, “EUbOPEN Chemogenomics Library - Multiplex” (2024):
Where “and” joins values, the source holds several entries; their conditions need not be identical. Equal entries are not always repeated.

System: U2OS
Assay: Multiplex assay against U2OS
Assay type: toxicity, cell-based
Settings: human
How it was run: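 Live cells were stained at seeding with Hoechst33342, BioTracker Green Microtubule Cytoskeleton Dye, MitoTracker Red and Annexin V Alexa Fluor 680, then imaged on a CQ1 microscope at 37°C and 5% CO2 after compound addition. CellPathfinder machine-learning gating split cells into Hoechst high-intensity objects or normal cells. Normal cells were split into healthy, pyknosed or fragmented nuclei, and pyknosed cells into mitotic or apoptotic. Tubulin, mitochondrial-mass and membrane-permeability phenotypes are per cents of healthy-nucleus cells.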

[1] = 12 h, 1 µM, compound concentration 1 uM
[2] = 12 h, 10 µM, compound concentration 10 uM
[3] = 24 h, 1 µM, compound concentration 1 uM
[4] = 24 h, 10 µM, compound concentration 10 uM
[5] = 48 h, 1 µM, compound concentration 1 uM
[6] = 48 h, 10 µM, compound concentration 10 uM

Cl.Clc1cc2cc(c1)-c1cnn3ccc(nc13)NCCOCCO2
Population Fragmented Nuclei (%) [1]: 3.05% and 2.1% | Population Healthy Nuclei (%) [1]: 88.09% and 86.01% | Population Hoechst High Intensity Objects (%) [1]: 0% | Population Membrane Permeable-Phenotype (%) [1]: 0.94% and 0.81% | Population Mitochondria Different-Phenotype (%) [1]: 0% and 8.94% | Population Mitotic Cells (%) [1]: 56.25% and 94.12% | Population Normal (%) [1]: 100% | Population Pyknosed Nuclei (%) [1]: 8.86% and 11.89% | Population Tubulin-Different-Phenotype (%) [1]: 0.94% and 0% | Total Cell Count [1]: 361 and 143 | Population Apoptotic (%) [2]: 35.21% and 35.71% | Population Fragmented Nuclei (%) [2]: 3.56% and 1.13% | Population Healthy Nuclei (%) [2]: 82.38% and 83.05% | Population Hoechst High Intensity Objects (%) [2]: 0% | Population Membrane Permeable-Phenotype (%) [2]: 0.96% and 3.4% | Population Mitotic Cells (%) [2]: 64.79% and 64.29% | Population Normal (%) [2]: 100% | Population Pyknosed Nuclei (%) [2]: 14.06% and 15.82% | Population Tubulin-Different-Phenotype (%) [2]: 2.16% and 1.36% | Total Cell Count [2]: 505 and 177 | Population Apoptotic (%) [3]: 43.75% and 57.89% | Population Fragmented Nuclei (%) [3]: 2.2% and 1.09% | Population Healthy Nuclei (%) [3]: 88.2% and 88.52% | Population Hoechst High Intensity Objects (%) [3]: 0% | Population Membrane Permeable-Phenotype (%) [3]: 0.68% and 3.09% | Population Mitochondria Different-Phenotype (%) [3]: 0% and 5.56% | Population Mitotic Cells (%) [3]: 56.25% and 42.11% | Population Normal (%) [3]: 100% | Population Pyknosed Nuclei (%) [3]: 9.6% and 10.38% | Population Tubulin-Different-Phenotype (%) [3]: 0.45% and 0% | Total Cell Count [3]: 500 and 183 | Population Apoptotic (%) [4]: 55.41% and 45% | Population Fragmented Nuclei (%) [4]: 1.48% and 2.62% | Population Healthy Nuclei (%) [4]: 86.37% and 79.91% | Population Hoechst High Intensity Objects (%) [4]: 0.16% and 0% | Population Membrane Permeable-Phenotype (%) [4]: 0.19% and 2.73% | Population Mitochondria Different-Phenotype (%) [4]: 0% and 4.37% | Population Mitotic Cells (%) [4]: 44.59% and 55% | Population Normal (%) [4]: 99.84% and 100% | Population Pyknosed Nuclei (%) [4]: 12.15% and 17.47% | Population Tubulin-Different-Phenotype (%) [4]: 1.33% and 2.73% | Total Cell Count [4]: 610 and 229 | Population Apoptotic (%) [5]: 47.73% and 42.42% | Population Fragmented Nuclei (%) [5]: 3.1% and 2.92% | Population Healthy Nuclei (%) [5]: 87.5% and 86.36% | Population Hoechst High Intensity Objects (%) [5]: 0% | Population Membrane Permeable-Phenotype (%) [5]: 0.98% and 3.01% | Population Mitochondria Different-Phenotype (%) [5]: 0% and 3.01% | Population Mitotic Cells (%) [5]: 52.27% and 57.58% | Population Normal (%) [5]: 100% | Population Pyknosed Nuclei (%) [5]: 9.4% and 10.71% | Population Tubulin-Different-Phenotype (%) [5]: 0.85% and 1.5% | Population Apoptotic (%) [6]: 53.64% and 54.72% | Population Fragmented Nuclei (%) [6]: 3.97% and 2.37% | Population Healthy Nuclei (%) [6]: 81.76% and 83.68% | Population Hoechst High Intensity Objects (%) [6]: 0.19% and 0% | Population Membrane Permeable-Phenotype (%) [6]: 1.39% and 4.4% | Population Mitochondria Different-Phenotype (%) [6]: 0.46% and 3.77% | Population Mitotic Cells (%) [6]: 46.36% and 45.28% | Population Normal (%) [6]: 99.81% and 100% | Population Pyknosed Nuclei (%) [6]: 14.27% and 13.95% | Population Tubulin-Different-Phenotype (%) [6]: 2.43% and 3.46% | Total Cell Count [6]: 1060 and 380

Cc1ccc(F)cc1C(=O)Nc1ccc(C(=O)N2Cc3cccn3Cc3ccccc32)c(Cl)c1 [LIXIVAPTAN]
Population Apoptotic (%) [1]: 69% and 84% | Population Healthy Nuclei (%) [1]: 55% and 82% | Population Hoechst High Intensity Objects (%) [1]: 3% | Population Membrane Permeable-Phenotype (%) [1]: 9% and 14% | Population Mitochondria Different-Phenotype (%) [1]: 9% and 10% | Population Mitotic Cells (%) [1]: 30% and 15% | Population Normal (%) [1]: 96% | Population Pyknosed Nuclei (%) [1]: 11% and 8% | Population Tubulin-Different-Phenotype (%) [1]: 7% and 11% | Total Cell Count [1]: 230 and 150 | Population Apoptotic (%) [2]: 59% and 47% | Population Fragmented Nuclei (%) [2]: 34% and 13% | Population Healthy Nuclei (%) [2]: 49% and 69% | Population Hoechst High Intensity Objects (%) [2]: 5% | Population Membrane Permeable-Phenotype (%) [2]: 79% and 63% | Population Mitochondria Different-Phenotype (%) [2]: 42% and 55% | Population Mitotic Cells (%) [2]: 40% and 52% | Population Normal (%) [2]: 94% | Population Pyknosed Nuclei (%) [2]: 16% | Population Tubulin-Different-Phenotype (%) [2]: 85% and 77% | Total Cell Count [2]: 203 and 119 | Population Apoptotic (%) [3]: 86% and 57% | Population Fragmented Nuclei (%) [3]: 26% and 14% | Population Healthy Nuclei (%) [3]: 64% and 81% | Population Hoechst High Intensity Objects (%) [3]: 1% and 4% | Population Membrane Permeable-Phenotype (%) [3]: 9% and 11% | Population Mitochondria Different-Phenotype (%) [3]: 9% and 13% | Population Normal (%) [3]: 98% and 95% | Population Pyknosed Nuclei (%) [3]: 8% and 4% | Population Tubulin-Different-Phenotype (%) [3]: 4% and 7% | Total Cell Count [3]: 257 and 171 | Population Apoptotic (%) [4]: 59% and 66% | Population Fragmented Nuclei (%) [4]: 30% and 14% | Population Healthy Nuclei (%) [4]: 50% and 67% | Population Hoechst High Intensity Objects (%) [4]: 4% | Population Membrane Permeable-Phenotype (%) [4]: 65% and 54% | Population Mitochondria Different-Phenotype (%) [4]: 63% and 67% | Population Mitotic Cells (%) [4]: 40% and 33% | Population Normal (%) [4]: 95% | Population Pyknosed Nuclei (%) [4]: 18% | Population Tubulin-Different-Phenotype (%) [4]: 75% and 66% | Total Cell Count [4]: 207 and 119 | Population Apoptotic (%) [5]: 87% and 95% | Population Fragmented Nuclei (%) [5]: 24% and 10% | Population Healthy Nuclei (%) [5]: 64% and 79% | Population Hoechst High Intensity Objects (%) [5]: 1% and 3% | Population Membrane Permeable-Phenotype (%) [5]: 9% and 13% | Population Mitochondria Different-Phenotype (%) [5]: 6% and 11% | Population Mitotic Cells (%) [5]: 12% and 5% | Population Normal (%) [5]: 98% and 96% | Population Pyknosed Nuclei (%) [5]: 11% and 10% | Population Tubulin-Different-Phenotype (%) [5]: 5% | Total Cell Count [5]: 378 and 206 | Population Apoptotic (%) [6]: 75% and 92% | Population Fragmented Nuclei (%) [6]: 32% and 18% | Population Healthy Nuclei (%) [6]: 37% and 58% | Population Hoechst High Intensity Objects (%) [6]: 5% and 12% | Population Membrane Permeable-Phenotype (%) [6]: 49% and 60% | Population Mitochondria Different-Phenotype (%) [6]: 40% and 52% | Population Normal (%) [6]: 94% and 87% | Population Pyknosed Nuclei (%) [6]: 29% and 23% | Population Tubulin-Different-Phenotype (%) [6]: 44% and 57% | Total Cell Count [6]: 232 and 137
